# Results taken from ChEMBL document CHEMBL1153760, “Identification and structure-activity relationships of chromene-derived selective estrogen receptor modulators for treatment of postmenopausal symptoms” (J Med Chem, 2009).
# Calls of active or inactive are those of the source. The calls are words filed in the database; no cut-off is given here.
# Legend:
# [1] = test system: Rattus norvegicus; assay: Decrease in tail skin temperature rise in morphine-addicted Sprague-Dawley rat hot flush model at 1.4 mg/kg, po administered daily measured for 60 mins after naloxone-induced morphine withdrawal; assay type: functional, organism-based; set-up: dose 1.4 mg/kg
# Procedure, shortened: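 Adult female Sprague-Dawley rats (3 months), 8-25 per group, ovariectomized; oral gavage started 6 days post-surgery; morphine suspension 75 and 150 mg sc on treatment days 3 and 5; last day ketamine 80 mg/kg im, tail thermistor baseline ~20 min, naloxone 2.0 mg/kg sc, tail skin temperature for 60 min; multiple comparisons per time point.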
# [2] = test system: Rattus norvegicus; assay: Increase in uterine weight in ovariectomized rat osteopenia model at 1 mg/kg, po administered daily measured after 6 weeks; assay type: functional, organism-based; set-up: dose 1 mg/kg
# [3] = test system: Rattus norvegicus; assay: Decrease in bone resorption in ovariectomized rat assessed as decrease in urine deoxypyridinoline level at 1.4 mg/kg, po administered daily measured after 6 weeks; assay type: functional, organism-based; set-up: dose 1.4 mg/kg
# [4] = test system: Rattus norvegicus; assay: Increase in uterine weight in ovariectomized rat osteopenia model at 1.4 mg/kg, po administered daily measured after 6 weeks; assay type: functional, organism-based; set-up: dose 1.4 mg/kg
# [5] = test system: Rattus norvegicus; assay: Estrogenic activity in ovariectomized rat assessed as minor increase in uterine epithelial thickness at 1.4 mg/kg, po administered daily measured after 6 week by immunohistochemical analysis; assay type: functional, organism-based; set-up: dose 1.4 mg/kg
# [6] = species: Rattus norvegicus; assay: animal or person; assay type: functional; conditions: Uterus, 72 h, route oral
# [7] = molecular target: Estrogen receptor beta (Homo sapiens, UniProt Q92731); assay: Inhibition of fluormone ES2 binding to estrogen receptor beta after 1 hr by fluorescence polarization assay
# Estrogen receptor beta, sequence (Q92731 whole entry): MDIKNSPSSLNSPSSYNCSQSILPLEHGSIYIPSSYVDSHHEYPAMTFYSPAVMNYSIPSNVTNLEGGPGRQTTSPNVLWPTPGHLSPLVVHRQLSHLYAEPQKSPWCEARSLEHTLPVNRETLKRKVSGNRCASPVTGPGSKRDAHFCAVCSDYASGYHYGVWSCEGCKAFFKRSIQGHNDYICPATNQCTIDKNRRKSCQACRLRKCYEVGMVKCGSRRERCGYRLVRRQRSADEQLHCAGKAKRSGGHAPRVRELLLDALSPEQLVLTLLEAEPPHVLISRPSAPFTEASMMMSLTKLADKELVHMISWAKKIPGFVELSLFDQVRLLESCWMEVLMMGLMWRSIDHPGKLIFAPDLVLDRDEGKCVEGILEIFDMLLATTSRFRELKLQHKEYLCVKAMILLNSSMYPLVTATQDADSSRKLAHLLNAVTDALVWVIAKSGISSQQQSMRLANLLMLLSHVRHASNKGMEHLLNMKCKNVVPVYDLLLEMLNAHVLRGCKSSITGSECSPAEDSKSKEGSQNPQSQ
# [8] = molecular target: T1, Estrogen receptor (Homo sapiens, UniProt P03372); assay: Antagonist activity at estrogen receptor in human Ishikawa cells assessed as 17-beta-estradiol-induced alkaline phosphatase activity after 3 days by chemiluminescence assay; assay type: functional, cell-based
# T1 sequence (P03372 whole entry): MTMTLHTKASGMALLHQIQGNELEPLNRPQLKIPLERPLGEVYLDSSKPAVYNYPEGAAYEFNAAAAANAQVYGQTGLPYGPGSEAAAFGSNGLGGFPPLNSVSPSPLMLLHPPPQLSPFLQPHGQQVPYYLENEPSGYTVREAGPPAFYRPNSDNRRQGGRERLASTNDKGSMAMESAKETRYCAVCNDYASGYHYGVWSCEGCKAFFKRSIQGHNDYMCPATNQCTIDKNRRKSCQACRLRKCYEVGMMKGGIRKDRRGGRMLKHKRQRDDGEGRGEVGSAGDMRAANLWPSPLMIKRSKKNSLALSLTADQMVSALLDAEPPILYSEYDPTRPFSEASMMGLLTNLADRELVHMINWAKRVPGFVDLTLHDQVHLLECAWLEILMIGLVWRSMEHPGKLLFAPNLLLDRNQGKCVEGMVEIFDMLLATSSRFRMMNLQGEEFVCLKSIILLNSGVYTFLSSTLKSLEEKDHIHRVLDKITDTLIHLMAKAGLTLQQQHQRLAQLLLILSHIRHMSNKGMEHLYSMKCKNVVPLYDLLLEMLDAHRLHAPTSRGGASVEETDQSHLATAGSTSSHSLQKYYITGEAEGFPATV
# [9] = Oral bioavailability in rat at 10 mg/kg administered as single dose by LC-MS/MS analysis; assay type: ADME, organism-based; conditions: in vivo
# Procedure, shortened: (§1)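 Single-dose rat pharmacokinetics. IV dosing at 1-3 mg/kg as a solution in 10% β-cyclodextrin; oral gavage at 10 mg/kg as a uniform suspension in 0.5% methylcellulose. Blood (0.5 mL) collected into heparinized tubes by orbital sinus puncture after dosing. Plasma extracted into acetonitrile with an internal standard and analysed by LC-MS-MS against standards to obtain PK parameters.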
# [10] = molecular target: T1, Estrogen receptor; assay: Displacement of radiolabeled estrogen from estrogen receptor alpha by scintillation counting
# [11] = Tmax in rat at 10 mg/kg, po administered as single dose by LC-MS/MS analysis; assay type: ADME, organism-based; set-up: dose 10 mg/kg, route oral; conditions: in vivo; procedure, shortened: as §1
# [12] = Half life in rat at 10 mg/kg, po administered as single dose by LC-MS/MS analysis; assay type: ADME, organism-based; set-up: dose 10 mg/kg, route oral; conditions: in vivo; procedure, shortened: as §1
# [13] = AUC in rat at 10 mg/kg, po administered as single dose by LC-MS/MS analysis; assay type: ADME, organism-based; set-up: dose 10 mg/kg, route oral; conditions: plasma; procedure, shortened: as §1
# [14] = Cmax in rats after 10 mg/kg oral dose; assay type: ADME, organism-based; set-up: dose 10 mg/kg, route oral; conditions: rat, in vivo; procedure, shortened: as §1
# [15] = test system: Rattus norvegicus; assay: Decrease in bone resorption in ovariectomized rat assessed as decrease in urine deoxypyridinoline level at 0.1 mg/kg, po administered daily measured after 6 weeks; assay type: functional, organism-based; set-up: dose 0.1 mg/kg
# Procedure, shortened: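 Adult (>6 months) female rats, housed singly on a casein-based diet, ovariectomized under sterile conditions and anesthesia; 6-14 per group. From 24 h after surgery, daily oral gavage of an aqueous suspension in 0.5% Methocel for 2 or 6 weeks. […] Urine deoxypyridinoline measured as bone-resorption marker.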
# [16] = test system: Rattus norvegicus; assay: Increase in vaginal fluidity in ovariectomized rat at 0.1 mg/kg, po administered daily measured after 6 weeks by cytology analysis; assay type: functional, organism-based; set-up: dose 0.1 mg/kg
# Procedure, shortened: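 Ovariectomized adult female rats dosed daily by oral gavage (0.5% Methocel suspension) for 2 or 6 weeks from 24 h after surgery. Vaginal fluid collected with a cotton swab and its absolute weight determined per animal.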
# [17] = test system: Rattus norvegicus; assay: Decrease in tail skin temperature rise in morphine-addicted Sprague-Dawley rat hot flush model at 0.3 mg/kg, po administered daily measured for 60 mins after naloxone-induced morphine withdrawal; assay type: functional, organism-based; set-up: dose 0.3 mg/kg
# Procedure, shortened: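 Ovariectomized adult female Sprague-Dawley rats (3 months), 8-25 per group; oral gavage starting 6 days post-ovariectomy, sesame oil vehicle, suspension. Morphine given sc at 75 and 150 mg on treatment days 3 and 5. On the last day, under ketamine (80 mg/kg, im), tail thermistor; baseline about 20 min, then naloxone 2.0 mg/kg sc and tail skin temperature recorded 60 min. Multiple comparisons at each time point.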
# [18] = test system: Rattus norvegicus; assay: Uterotropic activity in rat assessed as stimulation of estrone-induced uterine weight at 1 mg/kg, po QD after 3 days; assay type: functional; conditions: Uterus, 72 h
Compound,IC50 [7] [nM],IC50 [8] [nM],IC50 [10] [nM],inhibition in vivo at 1 mg/kg [6] [%],further results
CC(C)(C)C(=O)Oc1ccc2c(c1)O[C@H](c1ccc(OCCN3CCCCC3)cc1)C1=C2COc2cc(OC(=O)C(C)(C)C)ccc21,–,–,–,–,Activity [1]: Active; Activity [2]: inactive; Activity [3]: Active; Activity [4]: Active; Activity [5]: Active
C#C[C@]1(O)CC[C@H]2[C@@H]3CCc4cc(O)ccc4[C@H]3CC[C@@]21C,–,–,–,–,Activity [15]: Active; Activity [16]: Active; Activity [17]: Active
Oc1ccc2c(c1)O[C@@H](c1ccc(OCCN3CCCCCC3)cc1)C1=C2CCOc2ccccc21,41,144,4,7,–

# Second part, led by results:
IC50 [7] [nM],IC50 [8] [nM],IC50 [10] [nM],Compound,inhibition in vivo at 1 mg/kg [6] [%],further results
200,259,100,Oc1ccc2c(c1)O[C@H](c1ccc(OCCN3CCCCC3)cc1)C1=C2CCOc2ccccc21,5,bioavailability [9]: 9%; Tmax [11]: 4.8 h; half-life [12]: 5.28 h; AUC [13]: 1130 ng·h/mL; Cmax [14]: 30 ng/mL
27,87,1.2,Oc1ccc2c(c1)O[C@H](c1ccc(OCCN3CCSCC3)cc1)C1=C2CCOc2cc(O)ccc21,85,bioavailability [9]: 9%; Tmax [11]: 4.8 h; half-life [12]: 5.28 h; AUC [13]: 1530 ng·h/mL; Cmax [14]: 89 ng/mL
18.5,35,5.6,CC(C)N(CCOc1ccc([C@@H]2Oc3cc(O)ccc3C3=C2c2ccc(O)cc2OCC3)cc1)C(C)C,30,stimulation at 1 mg/kg [18]: 80%
108,113,5,CCN(CC)CCOc1ccc([C@H]2Oc3cc(F)ccc3C3=C2c2ccc(O)cc2OCC3)cc1,80,–
